Experimental data from ChEMBL document CHEMBL2062414, “Selected chromone derivatives as inhibitors of monoamine oxidase” (Bioorg Med Chem Lett, 2012).

Columns and labels:
Homo sapiens = species on record: Homo sapiens; assay: Selectivity ratio of IC50 for recombinant human MAO-A to IC50 for recombinant human MAO-B
Summary of the method: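 This is a selectivity index for MAO-B, computed as IC50(MAO-A)/IC50(MAO-B). Both IC50s were measured fluorometrically on recombinant human enzymes as kynuramine conversion to 4-hydroxyquinoline, in triplicate.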

[1] = target: T1, Amine oxidase [flavin-containing] B (Homo sapiens, UniProt P27338); assay: Inhibition of recombinant human MAO-B assessed as inhibition of kynuramine to 4-hydroxyquinoline conversion after 20 mins by fluorometry
T1 sequence (P27338 whole entry): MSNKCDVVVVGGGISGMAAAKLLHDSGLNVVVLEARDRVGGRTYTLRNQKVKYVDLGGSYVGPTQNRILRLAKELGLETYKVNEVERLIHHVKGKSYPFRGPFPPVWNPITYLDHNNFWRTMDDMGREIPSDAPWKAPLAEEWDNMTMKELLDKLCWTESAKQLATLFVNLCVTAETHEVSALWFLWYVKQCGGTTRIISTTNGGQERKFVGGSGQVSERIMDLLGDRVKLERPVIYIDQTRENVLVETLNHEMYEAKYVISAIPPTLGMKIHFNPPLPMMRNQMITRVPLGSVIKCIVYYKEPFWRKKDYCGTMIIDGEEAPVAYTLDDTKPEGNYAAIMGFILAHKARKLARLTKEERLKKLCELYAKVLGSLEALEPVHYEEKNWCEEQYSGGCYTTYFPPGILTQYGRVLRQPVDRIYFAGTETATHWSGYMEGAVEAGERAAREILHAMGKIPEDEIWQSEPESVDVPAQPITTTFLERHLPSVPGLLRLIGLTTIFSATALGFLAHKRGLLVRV

[2] = target: T2, Amine oxidase [flavin-containing] A (Homo sapiens, UniProt P21397); assay: Inhibition of recombinant human MAO-A assessed as inhibition of kynuramine to 4-hydroxyquinoline conversion after 20 mins by fluorometry
T2 sequence (P21397 whole entry): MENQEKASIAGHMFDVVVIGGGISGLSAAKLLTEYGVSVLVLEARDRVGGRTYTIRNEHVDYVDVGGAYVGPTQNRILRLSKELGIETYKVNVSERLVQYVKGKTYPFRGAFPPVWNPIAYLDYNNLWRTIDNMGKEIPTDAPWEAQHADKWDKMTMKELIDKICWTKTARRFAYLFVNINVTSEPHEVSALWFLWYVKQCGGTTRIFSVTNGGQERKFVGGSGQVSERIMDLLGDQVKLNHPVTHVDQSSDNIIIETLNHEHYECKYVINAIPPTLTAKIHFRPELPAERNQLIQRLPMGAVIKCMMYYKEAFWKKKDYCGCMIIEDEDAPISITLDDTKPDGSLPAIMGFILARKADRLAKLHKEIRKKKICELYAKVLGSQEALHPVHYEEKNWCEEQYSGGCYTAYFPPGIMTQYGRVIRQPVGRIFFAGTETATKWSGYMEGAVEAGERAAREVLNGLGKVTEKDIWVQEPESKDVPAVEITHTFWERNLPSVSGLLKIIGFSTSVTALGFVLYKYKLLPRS
Summary of the method: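 Recombinant human MAO-A was incubated with the mixed MAO-A/B substrate kynuramine. Activity was read fluorometrically as formation of 4-hydroxyquinoline. IC50 values are given as mean ± SD of triplicate determinations.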

[3] = target: T1, Amine oxidase [flavin-containing] B; assay: Reversible inhibition of recombinant human MAO-B assessed as recovered enzyme activity measuring residual rate of 4-hydroxyquinoline formation at 10 times IC50 preincubated for 30 mins followed by dilution to 0.1 time IC50 measured after 20 mins

Ratio IC50 (Homo sapiens)	IC50 [1] [µM]	IC50 [2] [µM]	Activity [3] [%]	Structure (SMILES)
18	8.03	143		O=c1ccoc2cccc(OCc3ccccc3)c12
3950			68	CC(=O)c1ccc(OCc2cccc(Br)c2)cc1O
595	0.0037	2.2		O=Cc1coc2ccc(OCc3cccc(Br)c3)cc2c1=O
1	54.9	39.9		O=c1ccoc2ccccc12 [CHROMONE]
		1.53	68	O=C1CC(O)Oc2ccc(OCc3cccc(Br)c3)cc21 (centres undefined)
17				CC(=O)c1cc(OCc2ccc(Br)cc2)ccc1O
569				CC(=O)c1ccc(OCc2ccc(Br)cc2)cc1O

Second part, the compound before the results:

Structure (SMILES)	Ratio IC50 (Homo sapiens)	IC50 [1] [µM]	IC50 [2] [µM]	Activity [3] [%]
CC(=O)c1cc(OCc2cccc(Br)c2)ccc1O	34			
COC(=O)c1coc2ccc(OCc3cccc(Br)c3)cc2c1=O	83	0.0774	6.46	
O=c1ccoc2cccc(OCc3ccc(Br)cc3)c12	12	4.34	52.9	
CC(=O)c1c(O)cccc1OCc1cccc(Br)c1	17			
O=C1CC(O)Oc2cccc(OCc3ccc(Br)cc3)c21 (centres undefined)	1.4	44.8	60.6	
O=C(O)c1coc2ccc(OCc3cccc(Br)c3)cc2c1=O	371	0.0028	1.04	68
CC(=O)c1c(O)cccc1OCc1ccc(Br)cc1	53			
O=Cc1coc2ccccc2c1=O	1	23.5	28.9	
